Only some compounds are listed: those with a hit (about 2.9% of all), similar ones and a draw of the others.
dFosB act = enhances mouse delta FosB homodimer DNA binding; purified delta FosB, TAMRA-CDK5 oligo fluorescence polarization; percent of positive-control signal above neutral wells; activation, % at 25 µM; 340,000 tested, 0.99% active; P13346; AID 493131;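 active = mean activation above about 17%, with every replicate also reaching it, limit read from the data, passing the limit was not always enough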
Target sequence (P13346 whole entry, looked up): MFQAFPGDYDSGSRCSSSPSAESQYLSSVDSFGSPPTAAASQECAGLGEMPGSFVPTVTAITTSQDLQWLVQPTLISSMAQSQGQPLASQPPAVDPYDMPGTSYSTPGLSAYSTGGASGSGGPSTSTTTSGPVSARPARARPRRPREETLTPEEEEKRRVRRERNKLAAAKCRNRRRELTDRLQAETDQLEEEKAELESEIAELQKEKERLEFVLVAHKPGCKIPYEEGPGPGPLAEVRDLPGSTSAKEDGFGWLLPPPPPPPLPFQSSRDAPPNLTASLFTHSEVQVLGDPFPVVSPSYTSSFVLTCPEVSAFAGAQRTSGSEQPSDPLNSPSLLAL
GSIS activator = primary screen for activators of insulin secretion dependent on glucose, INS-1E cells, GLuc reporter luminescence; 370,000 tested, 0.61% active; activation, % at 16.6 µM; INS-1E GLuc reporter insulin secretion, 2-3 h; AID 743287;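 active = lowest replicate activation of at least 40%, so every replicate reaches that level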;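 note: 0% = median of neutral control wells and 100% = median of IBMX positive control wells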
Cneo AK release = causes C. neoformans cell lysis; 360,000 tested, 0.2% active; lysis activity, % at 15 µM; AID 651654; adenylate kinase release luminescence, 4 h; normalised: neutral wells 0, clomiphene wells 100;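 active = mean lysis activity across replicates of at least 80%, whatever share of replicates individually reach that level; inactive = mean lysis activity below 80%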
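Test system: log-phase Cryptococcus neoformans yeast cells. Input: 5 × 10^6 yeast cells/mL. Medium: fresh YPD growth medium. Doses: single dose. Incubation: static 4 h at 37 °C with compound, 1 h detection. Measured by: luminescent adenylate kinase detection reagent. Read-out: signal increase indicating cell lysis. Benchmarks: Clomiphene.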
HIV Env fusion = blocks HIV Env-driven cell-cell fusion; 360,000 tested, 1.1% active; inhibition, % at 12.3 µM; AID 651610; HeLa-JRFL Env/CEM21 cell fusion, luciferase;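 active = mean replicate inhibition score of at least 50 and every replicate individually at or above 50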;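 note: 0% = plate neutral controls and 100% = maraviroc near 300 nM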
CDK5 inh = CDK5/p35 (human) kinase inhibition; AID 488839; Q00535+Q15078; Recombinant CDK5/p35, ADP-Glo luminescence, 60 min; 330,000 tested, 0.01% active; inhibition, % at 10 µM;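 active = highest replicate inhibition of at least 50% and at least 75% of replicates reaching 50%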;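 note: plate controls were DMSO neutral control for no effect and GW8510 at 10 µM for full effect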
PAX8 reporter = inhibitors of PAX8 transcriptional activity in RMG-I cells. AID 652154. inhibition, % at 12.6 µM. RMG-I TPO-luciferase reporter, SteadyGlo, 24 h. 360,000 tested, 1.2% active;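 active = mean replicate inhibition at least 60% with every replicate also reaching 60%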;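 note: luciferase light reporting Pax8 driven TPO promoter activity; plate controls were median of neutral control wells for no effect and mitoxantrone controls for full effect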
An asterisk follows results filed as active; ! = not confirmed by another sample; [ ] = remark or other dose.

For COc1cccc(CN(Cc2ccccc2F)S(=O)(=O)c2ccc(S(=O)(=O)NCc3ccccc3)cc2)c1 the results were dFosB act -5.9, GSIS activator -21.3, HIV Env fusion 67.9*, CDK5 inh -0.3 and PAX8 reporter 23.6.
C[C@@H]1CCCCO[C@@H](CN(C)C(=O)Cc2ccccc2)[C@@H](C)CN([C@@H](C)CO)C(=O)c2cc(NC(=O)Nc3ccc(C(F)(F)F)cc3)ccc2O1 was read as GSIS activator -35.0, Cneo AK release 1.1, HIV Env fusion -4.1[16.7 µM] and PAX8 reporter 79.1*.
Screening C[C@@H](NC(=O)C[C@@H]1CC[C@@H](NC(=O)CN2CCOCC2)[C@@H](CO)O1)c1ccccc1 returned GSIS activator 15.0, Cneo AK release 9.1, HIV Env fusion 13.7[16.7 µM] and PAX8 reporter -7.0.
For CC(C)(C)C(=O)Nc1ccc(NC(=O)c2ccco2)nc1 the results were dFosB act -0.3, GSIS activator 23.4, Cneo AK release -11.3, HIV Env fusion 63.0*, CDK5 inh 0.6 and PAX8 reporter 109.2*.
For CO[C@H]1CN(C)C(=O)c2cc(NC(=O)c3ccccc3F)ccc2OC[C@H](C)N(CC2CCOCC2)C[C@H]1C the results were GSIS activator 2.3, Cneo AK release 97.8* and HIV Env fusion 13.0[16.7 µM].
`CCNC(=O)Nc1ccc2c(c1)C(=O)N(C)[C@@H]1CC[C@@H](CC(=O)NCC3CCCCC3)O[C@@H]1CO2` gave GSIS activator -5.3, Cneo AK release -4.5, HIV Env fusion 56.6*[16.7 µM] and PAX8 reporter 4.4.
Screening O=C(C[C@@H]1C[C@@H]2c3cc(NC(=O)Nc4ccc(F)cc4)ccc3O[C@@H]2[C@@H](CO)O1)NCC1CC1 returned GSIS activator -0.1, Cneo AK release 86.5* and PAX8 reporter -12.7.
For O=C(C1CC1)N1CC2(C1)[C@@H](c1ccccc1)[C@@H](CO)N2S(=O)(=O)c1ccccc1 the results were GSIS activator 7.3 and PAX8 reporter -8.4.
Screening CSc1ccc(/C=C/C(=O)OCC(=O)NC2CCCC2)cc1 returned Cneo AK release 0.8, HIV Env fusion -3.0 and PAX8 reporter -7.4.
`O=C(C[C@H]1C[C@@H]2c3cc(NC(=O)Nc4ccc(C(F)(F)F)cc4)ccc3O[C@@H]2[C@@H](CO)O1)NCCc1ccccc1` gave GSIS activator -23.3, Cneo AK release -2.0, HIV Env fusion 21.1[16.7 µM] and PAX8 reporter 98.8*.
For CC1(C)CC(N2CCCC2)=CC(=[N+]2CCCC2)C1 the results were dFosB act -2.3, GSIS activator -32.6, Cneo AK release -2.7, HIV Env fusion 59.4*, CDK5 inh 0.9 and PAX8 reporter 13.5.
Screening CN(CC(=O)Nc1ccc(F)cc1)C(=O)CCc1nc2sc3c(c2c(=O)[nH]1)CCCC3 returned dFosB act 11.5, GSIS activator 6.7, Cneo AK release -0.6, HIV Env fusion 7.8, CDK5 inh -2.7 and PAX8 reporter 6.1.
For CCCCn1c(NC(C)CC)nc2c1c(=O)[nH]c(=O)n2C (configuration not stated) the results were dFosB act -7.2, GSIS activator 129.2*, Cneo AK release -4.1 and CDK5 inh -0.5.
`COC(=O)C1=C(C)N(C)C(=NCc2cccc(C(F)(F)F)c2)NC1c1ccc(C(F)(F)F)cc1` (configuration not stated) gave GSIS activator 45.2*, HIV Env fusion 42.2 and PAX8 reporter 19.3.
Screening O=C(Nc1ccc(-c2ccccc2)cc1)[C@H]1[C@H](CO)[C@H]2Cn3c(cccc3=O)[C@@H]1N2Cc1cncnc1 returned GSIS activator 7.7, Cneo AK release 0.1 and PAX8 reporter -17.7.
`CC(=O)NC(CCc1ccc(Cl)c(Cl)c1)c1cccc(O)c(=O)c1` (configuration not stated) gave Cneo AK release -0.8, HIV Env fusion 21.7 and PAX8 reporter 91.1*.
Screening COC(=O)c1scc(C)c1NC(=O)CC1NCCNC1=O (configuration not stated) returned GSIS activator 60.4*, Cneo AK release -4.6, HIV Env fusion 2.4 and PAX8 reporter -17.4.
`Cc1cc(C)nc(Nc2ccc(O)cc2)n1` gave dFosB act 4.7, GSIS activator 56.0, Cneo AK release -2.6, HIV Env fusion -7.3, CDK5 inh 2.4 and PAX8 reporter 0.7.
CC(/C=N\NC(=O)Cn1c(C)nc2ccccc21)=C\c1ccccc1 was read as dFosB act 4.1, Cneo AK release 0.5, HIV Env fusion 85.7*, CDK5 inh 1.1 and PAX8 reporter 9.8.
`COc1ccc(-c2cn3c(C)c(C(=O)Nc4cccc(NC(C)=O)c4)sc3n2)cc1` gave dFosB act 5.2, Cneo AK release -1.9, HIV Env fusion 70.6* and CDK5 inh -1.4.
`CCn1c2ccccc2c2cc(NC(=O)CSc3nnc(-c4cccc(OC)c4)n3N)ccc21` gave dFosB act -2.6, Cneo AK release -1.6, HIV Env fusion 135.4* and CDK5 inh -0.6.
For O=C(O)C1CCCCC1C(=O)NCc1ccccc1 (configuration not stated) the results were dFosB act -3.7, Cneo AK release 3.6, HIV Env fusion -30.2 and CDK5 inh -2.1.
COc1ccc(NC(=O)Nc2ccc3c(c2)C(=O)N([C@H](C)CO)C[C@@H](C)[C@H](CN(C)Cc2ccc4c(c2)OCO4)O3)cc1 was read as GSIS activator -11.5, Cneo AK release 0.7, HIV Env fusion 2.8[16.7 µM] and PAX8 reporter -2.6.
C[C@H]1CN([C@@H](C)CO)C(=O)Cc2cc(NS(=O)(=O)c3ccccc3)ccc2O[C@@H]1CN(C)C(=O)Nc1ccc(C(F)(F)F)cc1 was read as GSIS activator 5.9, Cneo AK release -8.3, HIV Env fusion -3.3[16.7 µM] and PAX8 reporter 23.9.
CN1C(=O)C2C3c4ccccc4C(c4ccccc43)[C@@H]2C1=O (some centres not stated) was read as dFosB act -0.2, GSIS activator 71.3*, Cneo AK release 9.8, HIV Env fusion 6.4, CDK5 inh 1.7 and PAX8 reporter -0.1.
`CCCN1C[C@@H](C)[C@@H](OC)CN(C)C(=O)c2ccc(NC(=O)c3cccc(F)c3)cc2OC[C@H]1C` gave GSIS activator 47.2*!, Cneo AK release -0.4, HIV Env fusion inconclusive and PAX8 reporter -12.7.
Screening COc1ccc(CN(C)C[C@@H]2Oc3ccc(NC(=O)C4CC4)cc3C(=O)N([C@@H](C)CO)C[C@H]2C)cc1 returned GSIS activator 10.3, Cneo AK release 91.9* and HIV Env fusion 33.7[16.7 µM].
COc1ccc(-n2c(SCC(=O)Nc3ccc(C(=O)O)cc3)nnc2-c2cccs2)cc1 was read as dFosB act -1.9, Cneo AK release 1.7, HIV Env fusion -61.7, CDK5 inh -1.5 and PAX8 reporter -6.1.
For Cc1ccc(S(=O)(=O)N(C)C[C@H]2OCCCC[C@H](C)Oc3ccc(NS(=O)(=O)c4ccc(Cl)cc4)cc3C(=O)N([C@@H](C)CO)C[C@@H]2C)cc1 the results were GSIS activator 4.4, Cneo AK release 4.3, HIV Env fusion 6.5[16.7 µM] and PAX8 reporter 88.8*.
For O=C(C[C@@H]1C[C@@H]2c3cc(NC(=O)CC4CC4)ccc3O[C@@H]2[C@H](CO)O1)NCC1CC1 the results were GSIS activator 5.8, Cneo AK release 6.0, HIV Env fusion 9.2[16.7 µM] and PAX8 reporter -2.3.

Screening data from PubChem BioAssay.
